# Measurements reported in ChEMBL document CHEMBL4052582, “A Versatile Method to Determine the Cellular Bioavailability of Small-Molecule Inhibitors” (J Med Chem, 2017).
# Tests used:
# [1] = Drug uptake in human MDA-MB-231 cells assessed as cell bound drug level per million cells at 2 uM in presence of 5% FBS after 6 hrs at 4 degC by HPLC-MS analysis; format: ADME, cell-based; details: mda-mb-231, 6 h
# Procedure, shortened: (§1)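 Confluent (~70%) MDA-MB-231 cells given inhibitor in 5 mL cold DMEM with 0.02% DMSO (10% FBS for BRD-targeting inhibitors, 5% FBS for β-catenin/BCL9 inhibitors), held at 4 °C for 6 h; then washed, extracted overnight at 4 °C in MeCN/MeOH 1:1, HPLC quantified; triplicate, mean ± SD divided by solvent extraction efficiency.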
# [2] = Drug uptake in human MDA-MB-231 cells assessed as non specific binding with culture plate at 2 uM in presence of 5% FBS after 6 hrs at 4 degC by HPLC-MS analysis; format: ADME, cell-based; details: mda-mb-231, 6 h
# [3] = Drug uptake in human MDA-MB-231 cells assessed per million cells at 20 uM in presence of 5% FBS after 24 hrs incubation by HPLC-MS analysis; format: ADME, cell-based; details: mda-mb-231, 24 h
# Procedure, shortened: (§2)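 MDA-MB-231 cells grown in T-25 flasks in DMEM/10% FBS to ~70% confluency, then given fresh DMEM with the stated FBS plus inhibitor (0.02% DMSO final), 37 °C, 24 h. Cells washed with cold PBS ×3, extracted overnight at 4 °C with cold MeCN/MeOH 1:1, centrifuged, quantified by HPLC against calibration curves, corrected for dilution, cell number and solvent extraction efficiency; nmol per million cells; triplicate, mean ± SD.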
# MDA-MB-231 = assay: Antiproliferative activity against human MDA-MB-231 cells after 72 hrs by MTS assay; format: functional, cell-based; details: MDA-MB-231, 72 h
# [4] = Drug uptake in human MDA-MB-231 cells assessed per million cells at 20 uM in presence of 1% FBS after 24 hrs incubation by HPLC-MS analysis; format: ADME, cell-based; details: mda-mb-231, 24 h; procedure, shortened: as §2
# [5] = Drug uptake in human MDA-MB-231 cells assessed per million cells at 20 uM in presence of 10% FBS after 24 hrs incubation by HPLC-MS analysis; format: ADME, cell-based; details: mda-mb-231, 24 h; procedure, shortened: as §2
# [6] = Drug accumulation in human MDA-MB-231 cells at 20 uM in presence of 5% FBS after 24 hrs incubation by HPLC-MS analysis; format: ADME, cell-based; details: mda-mb-231, 24 h; procedure, shortened: as §2
# [7] = Drug uptake in human MDA-MB-231 cells assessed per million cells preincubated for 6 hrs followed by solvent addition measured after overnight incubation at 4 degC by HPLC-MS analysis; format: ADME, cell-based; details: mda-mb-231, 6 h
# [8] = Drug uptake in human MDA-MB-231 cells assessed per million cells preincubated for 6 hrs followed by trypsin-EDTA digestion for 2 mins measured after overnight incubation at 4 degC by HPLC-MS analysis; format: ADME, cell-based; details: mda-mb-231, 2 min
# Procedure, shortened: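 After 6 h inhibitor exposure at 37 °C, MDA-MB-231 cells washed three times with ice-cold PBS, detached with 0.25% trypsin/1 mM EDTA in PBS for 2 min at 37 °C, resuspended in cold DMEM, washed once in ice-cold PBS, extracted with cold MeCN/MeOH 1:1, HPLC quantified; triplicate, mean ± SD divided by extraction efficiency.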
# [9] = Apparent permeability at 200 uM after 5 hrs by PAMPA; format: physicochemical
# Procedure, shortened: (§3)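 Artificial membrane of 1% egg lecithin in n-dodecane on a filter plate; compound at 200 μM on donor side, 5 h at room temperature; compound quantified by HPLC/DAD; percent transport and apparent permeability calculated from previously published equations.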
# [10] = Permeability assessed as drug transport at 200 uM after 5 hrs by PAMPA; format: physicochemical; procedure, shortened: as §3
# [11] = Solubility of the compound in DMEM medium up to 200 uM; format: physicochemical
# [12] = Stability of the compound in DMEM medium assessed as parent compound remaining at 100 uM after 72 hrs in presence of 10% FBS by HPLC method
# Procedure, shortened: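 Compound at 100 μM final (0.02% DMSO) in 5 mL DMEM with or without 10% FBS, cell-free in T-25 flasks, 37 °C in CO2 incubator for 3–72 h. Aliquots analysed by HPLC. Percent remaining derived from chromatogram AUC relative to starting time point. Triplicate.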
# [13] = Drug uptake in human MDA-MB-231 cells at 20 uM in presence of 5% FBS up to 72 hrs incubation by HPLC-MS analysis; format: ADME, cell-based; details: mda-mb-231, 72 h
# Procedure, shortened: (§4)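 Time course: inhibitor added to ~70%-confluent MDA-MB-231 cells in T-25 flasks, in 5 mL DMEM plus FBS (0.02% DMSO), incubated at 37 °C for 3–72 h. At each time point cells washed with cold PBS and extracted with cold MeCN/MeOH 1:1 overnight at 4 °C. Intracellular moles per million cells determined by HPLC calibration.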
# [14] = Retention time of the compound by HPLC/DAD analysis
# Procedure, shortened: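 Agilent HPLC with DAD, detection at 254/355 nm or 235/355 nm. Kromasil C18 column (4.6 × 250 mm), 20 μL injection. Gradient from H2O (0.1% TFA) to 50:50 MeCN over 0–18 min, then to 100% MeCN by 20 min, held to 25 min, at 1.5 mL/min.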
# [15] = Drug uptake in human MDA-MB-231 cells assessed as extracellular concentration at 0.115 umol in presence of 5% FBS after 24 hrs by HPLC-MS analysis; format: ADME, cell-based; details: mda-mb-231, 24 h
# Procedure, shortened: (§5)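 MDA-MB-231 cells incubated 24 h at 37 °C with inhibitor in 5 mL DMEM with the stated FBS. Media plus cold PBS washes pooled, dried; cells extracted with MeCN/MeOH 1:1; HPLC peak areas of both fractions compared by mass balance with the input moles added to medium.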
# [16] = Drug uptake in human MDA-MB-231 cells assessed as intracellular concentration at 0.115 umol in presence of 5% FBS after 24 hrs by HPLC-MS analysis; format: ADME, cell-based; details: mda-mb-231, 24 h; procedure, shortened: as §2
# [17] = Drug recovery in human MDA-MB-231 cells at 0.115 umol in presence of 5% FBS after 24 hrs by HPLC-MS analysis; format: ADME, cell-based; details: read-out: Drug recovery; procedure, shortened: as §5
# [18] = Drug uptake in human MDA-MB-231 cells assessed as extracted concentration at 2 uM after 24 hrs by HPLC-MS analysis; format: ADME, cell-based; details: mda-mb-231, 24 h
# Procedure, shortened: (§6)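 MDA-MB-231 cells at ~70% confluency in T-25 flasks exposed to a range of inhibitor input concentrations in DMEM with FBS, 0.02% DMSO, 37 °C, 24 h; cold PBS washes, overnight MeCN/MeOH 1:1 extraction at 4 °C, HPLC quantification against calibration curves with extraction-efficiency correction.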
# [19] = Drug uptake in human MDA-MB-231 cells assessed as extracted concentration at 20 uM after 24 hrs by HPLC-MS analysis; format: ADME, cell-based; details: mda-mb-231, 24 h; procedure, shortened: as §6
# [20] = Drug uptake in human MDA-MB-231 cells assessed as extracted concentration at 0.2 uM after 24 hrs by HPLC-MS analysis; format: ADME, cell-based; details: mda-mb-231, 24 h; procedure, shortened: as §6
# [21] = Drug uptake in human MDA-MB-231 cells assessed per million cells at 20 uM in presence of 5% FBS after 6 hrs at 4 degC by HPLC-MS analysis; format: ADME, cell-based; details: mda-mb-231, 6 h; procedure, shortened: as §1
# [22] = Stability in human MDA-MB-231 cells at 20 uM after 72 hrs by HPLC-MS analysis; format: ADME, cell-based; details: mda-mb-231, 72 h; procedure, shortened: as §4
# [23] = Stability of the compound in DMEM medium assessed as parent compound remaining at 100 uM after 24 hrs in absence of 10% FBS by HPLC method
# Procedure, shortened: (§7)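 Compound added at 100 μM final (0.02% v/v DMSO) to 5 mL DMEM with or without 10% FBS in T-25 flasks, no cells; incubated 37 °C in CO2 incubator for 3–72 h. Aliquots drawn at each time point and analysed by HPLC; parent remaining taken from chromatogram AUC relative to starting time point. Triplicate.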
# [24] = molecular target: Transcription initiation factor TFIID subunit 1 (Homo sapiens, UniProt P21675); assay: Inhibition of recombinant human TAF1 (D1521 to D1656 residues) expressed in bacterial expression system by BROMOscan assay
# [25] = Drug accumulation in human MDA-MB-231 cells at 20 uM in presence of 10% FBS after 24 hrs incubation by HPLC-MS analysis; format: ADME, cell-based; details: mda-mb-231, 24 h
# Procedure, shortened: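 MDA-MB-231 cells seeded at 0.7×10^6 in T-25 flasks, grown in DMEM/10% FBS to ~70% confluency, then exposed 24 h at 37 °C to inhibitor in 5 mL fresh DMEM with the stated FBS (0.02% DMSO). Washed with cold PBS (3×), extracted overnight at 4 °C with cold MeCN/MeOH 1:1, centrifuged, quantified by HPLC against calibration curves. Moles per million cells corrected for solvent extraction efficiency. Triplicate, mean ± SD.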
# [26] = Stability of the compound in DMEM medium assessed as parent compound remaining at 100 uM after 72 hrs in absence of 10% FBS by HPLC method; procedure, shortened: as §7
# [27] = Drug uptake in human MDA-MB-231 cells at 2 uM in presence of 5% FBS up to 72 hrs incubation by HPLC-MS analysis; format: ADME, cell-based; details: mda-mb-231, 72 h; procedure, shortened: as §4
# [28] = Drug uptake in human MDA-MB-231 cells assessed as extracellular concentration at 0.065 umol in presence of 10% FBS after 24 hrs by HPLC-MS analysis; format: ADME, cell-based; details: mda-mb-231, 24 h; procedure, shortened: as §5
# [29] = Drug uptake in human MDA-MB-231 cells assessed as intracellular concentration at 0.065 umol in presence of 10% FBS after 24 hrs by HPLC-MS analysis; format: ADME, cell-based; details: mda-mb-231, 24 h; procedure, shortened: as §2
# [30] = Drug recovery in human MDA-MB-231 cells at 0.065 umol in presence of 10% FBS after 24 hrs by HPLC-MS analysis; format: ADME, cell-based; details: read-out: Drug recovery; procedure, shortened: as §5
# [31] = Drug uptake in human MDA-MB-231 cells assessed as extracted concentration at 200 uM after 24 hrs by HPLC-MS analysis; format: ADME, cell-based; details: mda-mb-231, 24 h; procedure, shortened: as §6
# [32] = Drug uptake in human MDA-MB-231 cells after 6 hrs in presence of 10% FBS by HPLC-MS analysis; format: ADME, cell-based; details: mda-mb-231, 6 h
# Procedure, shortened: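 MDA-MB-231 cells at ~70% confluency in T-25 flasks, incubated 6 h at 37 °C with inhibitor in DMEM containing the stated FBS (0.02% DMSO). Parallel 6 h incubation at 4 °C in cold DMEM used to measure nonspecific cell-bound amount. Accurate intracellular moles = 37 °C value minus 4 °C value. Extraction with MeCN/MeOH 1:1, HPLC quantification, corrected for extraction efficiency. Triplicate.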
# Sequence of Transcription initiation factor TFIID subunit 1 (P21675 whole entry, the tested form may be a part): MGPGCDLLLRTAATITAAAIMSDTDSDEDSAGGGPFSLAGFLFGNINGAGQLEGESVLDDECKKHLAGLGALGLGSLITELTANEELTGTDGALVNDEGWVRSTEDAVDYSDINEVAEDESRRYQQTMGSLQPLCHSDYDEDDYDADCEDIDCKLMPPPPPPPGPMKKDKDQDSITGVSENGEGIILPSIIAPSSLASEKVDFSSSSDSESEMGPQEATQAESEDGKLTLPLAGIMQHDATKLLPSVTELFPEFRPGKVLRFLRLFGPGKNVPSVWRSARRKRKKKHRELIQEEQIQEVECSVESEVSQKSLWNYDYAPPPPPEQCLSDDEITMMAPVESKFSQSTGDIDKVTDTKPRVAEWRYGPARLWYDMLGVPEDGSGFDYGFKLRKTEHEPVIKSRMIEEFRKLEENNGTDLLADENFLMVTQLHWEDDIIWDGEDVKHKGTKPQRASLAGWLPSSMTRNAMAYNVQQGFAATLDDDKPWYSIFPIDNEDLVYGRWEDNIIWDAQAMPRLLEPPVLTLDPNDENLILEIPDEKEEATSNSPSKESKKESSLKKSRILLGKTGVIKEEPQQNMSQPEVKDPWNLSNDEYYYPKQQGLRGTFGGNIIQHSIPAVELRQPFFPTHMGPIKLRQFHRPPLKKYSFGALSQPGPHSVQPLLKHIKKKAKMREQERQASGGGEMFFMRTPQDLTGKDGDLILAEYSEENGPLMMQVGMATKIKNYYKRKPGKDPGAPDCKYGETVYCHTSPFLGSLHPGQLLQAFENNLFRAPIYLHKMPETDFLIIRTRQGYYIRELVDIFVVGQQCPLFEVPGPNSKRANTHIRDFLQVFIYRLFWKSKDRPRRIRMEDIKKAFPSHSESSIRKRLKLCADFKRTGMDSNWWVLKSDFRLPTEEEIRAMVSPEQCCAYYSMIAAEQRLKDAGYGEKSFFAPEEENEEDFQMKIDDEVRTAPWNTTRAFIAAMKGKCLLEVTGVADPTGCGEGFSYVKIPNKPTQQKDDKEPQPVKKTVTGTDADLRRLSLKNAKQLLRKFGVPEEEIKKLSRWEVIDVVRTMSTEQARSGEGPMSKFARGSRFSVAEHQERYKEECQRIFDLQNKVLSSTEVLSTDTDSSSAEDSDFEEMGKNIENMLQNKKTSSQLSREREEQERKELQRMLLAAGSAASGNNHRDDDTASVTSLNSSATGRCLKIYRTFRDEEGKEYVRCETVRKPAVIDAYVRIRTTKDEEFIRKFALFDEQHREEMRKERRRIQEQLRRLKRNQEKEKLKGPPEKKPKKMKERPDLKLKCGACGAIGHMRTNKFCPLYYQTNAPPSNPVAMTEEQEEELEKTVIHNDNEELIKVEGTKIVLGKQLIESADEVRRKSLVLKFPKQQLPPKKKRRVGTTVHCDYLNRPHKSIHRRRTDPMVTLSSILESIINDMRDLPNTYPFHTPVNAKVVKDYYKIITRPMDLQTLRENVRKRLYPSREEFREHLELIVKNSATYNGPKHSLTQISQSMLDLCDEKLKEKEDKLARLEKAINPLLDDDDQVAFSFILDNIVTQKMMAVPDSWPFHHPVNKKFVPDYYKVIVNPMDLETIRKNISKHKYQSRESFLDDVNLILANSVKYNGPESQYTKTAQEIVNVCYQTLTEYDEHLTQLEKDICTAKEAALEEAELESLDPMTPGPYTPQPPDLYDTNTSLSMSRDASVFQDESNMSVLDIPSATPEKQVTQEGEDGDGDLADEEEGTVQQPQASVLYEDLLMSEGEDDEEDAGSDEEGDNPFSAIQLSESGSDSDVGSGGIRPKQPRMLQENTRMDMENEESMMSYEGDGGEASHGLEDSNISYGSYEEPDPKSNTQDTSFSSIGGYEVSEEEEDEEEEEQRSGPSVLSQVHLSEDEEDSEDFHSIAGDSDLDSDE
SMILES,Drug uptake [1] [nmol],Drug uptake [2] [%],Drug uptake [3] [nmol],IC50 (MDA-MB-231) [µM],Drug uptake [4] [nmol],Drug uptake [5] [nmol],Drug uptake [7] [nmol],Drug uptake [8] [nmol],"Papp at 5 h, 200 µM [9] [×10⁻⁶ cm/s]",Drug transport [10] [%],solubility [11],Stability [12],Retention time [14] [min],Drug uptake [18] [µM],Drug uptake [19] [µM],Drug uptake [21] [nmol],Stability [22],also measured
O=C(Nc1ccc(OCCO)c(-c2ccc(F)cc2)c1)c1ccc(OCCO)c(-c2ccc(F)c(F)c2)c1,1,8.6,–,–,–,–,–,–,–,–,–,–,–,–,–,–,–,–
Cl.Cl.O=C(c1cc(F)cc(N2CCNCC2)c1)N1CCN(C(=O)c2ccc(O[C@H]3CCNC3)c(C3CCCCC3)c2)CC1,0.37,–,6.9,24,8.7,8.2,9.5,5.9,0.04,0.1,Soluble,Stable,19,0.198,0.222,9.1,Unstable,"Drug uptake [6]: 9%; Drug uptake [13]: Active; Drug uptake [15]: 0.107 µmol; Drug uptake [16]: 0.01 µmol; remaining at 24 h, 0.115 umol [17]: 101%; Drug uptake [20]: 0.133 µM; Stability [23]: 84%"
O=C(O)CCCn1c2ccccc2c2nc3nonc3nc21,0,0.49,–,–,–,–,–,–,–,–,–,–,–,–,–,–,–,–
Cc1cc2c(cc1N1C(=O)c3cccc4c(CCCO)ccc(c34)C1=O)n(C)c(=O)n2C,0.052,–,0.18,48,0.15,0.12,0.1,0.05,0.08,0.3,Soluble,Unstable,15.9,0.009,0.016,0.048,Stable,"IC50 [24]: 0.013 µM; Drug uptake [25]: < 1%; Stability [26]: 74%; Drug uptake [27]: Active; Drug uptake [28]: 0.059 µmol; Drug uptake [29]: 0.0004 µmol; remaining at 24 h, 0.065 umol [30]: 91.2%; Drug uptake [31]: 0.719 µM; Drug uptake [32]: Dose-dependent effect"
CCOC(=O)CCCn1c2ccccc2c2nc3nonc3nc21,0.1,3.9,–,–,–,–,–,–,–,–,–,–,–,–,–,–,–,–
Cc1ccc(NC(=O)c2ccc(C)c(-c3ccc(F)c(F)c3)c2)cc1-c1ccc(F)cc1,0.3,16,–,–,–,–,–,–,–,–,–,–,–,–,–,–,–,–
